ChEMBL document CHEMBL1123913, “Discovery and anticonvulsant activity of the potent metabolic inhibitor 4-amino-N-(2,6-dimethylphenyl)-3,5-dimethylbenzamide” (1987)
Activity calls are given as the source filed them. No cut-off for these calls is given here.

What was measured:
[1] = Protective index (HS ED50/MES ED50) after oral administration in mice; type: functional
In short: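 Ratio of the horizontal-screen ED50 to the MES ED50. Both come from oral dosing of fasted mice in 5% acacia/water at the time of peak effect and are calculated by Litchfield–Wilcoxon.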

Mus musculus [2] = experiment: Plasma concentration was determined after 120 min of oral administration in mice; type: functional, organism-based
In short: (§1)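 Three groups of two mice dosed orally at 1.7, 3.5 or 5.6 mg/kg, suspended in 5% acacia. Blood taken by cardiac puncture under methoxyfluorane into heparin, plasma stored at −30 °C. Parent and N-acetyl metabolite measured by C18 HPLC with absorbance detection against plasma standards of 50–2000 ng/mL. Detection limit 25 ng/mL. Mean ± SEM.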

Mus musculus [3] = experiment: Time taken for peak anticonvulsant effect(TPE) was measured by oral administration to mice; type: functional
In short: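 Fasted mice, four per group, given a range of oral doses in 5% acacia/water. Challenged with corneal electroshock (40 mA, 0.1 s, ac) at 0.5, 1, 2, 3 and 4 h after dosing to find the time of peak anticonvulsant effect.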

Mus musculus [4] = experiment: Plasma concentration was determined after 30 min of oral administration in mice; type: functional, organism-based; in short: as §1
Mus musculus [5] = experiment: Effect on Hexobarbitol-Induced sleeping time in mice at a dose of 3.2 mg/kg peroral administration; type: functional; conditions: route oral
In short: (§2)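 Groups of 10 fasted mice dosed orally in 5% acacia/water. Hexobarbital 100 mg/kg ip, solubilized with stoichiometric NaOH, given 0.5 h later. Sleeping time is loss of righting reflex, to the nearest minute. Reported as mean ± SEM and percent increase over hexobarbital control.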

Mus musculus [6] = experiment: Effect on Hexobarbitol-Induced sleeping time in mice at a dose of 0 mg/kg peroral administration; type: functional; conditions: route oral; in short: as §2
Mus musculus [7] = experiment: Plasma concentration was determined after 360 min of oral administration in mice; type: functional, organism-based; in short: as §1
Mus musculus [8] = experiment: Plasma concentration was determined after 60 min of oral administration in mice; type: functional, organism-based; in short: as §1
Mus musculus [9] = experiment: Effect on Hexobarbitol-Induced sleeping time in mice at a dose of 1.6 mg/kg peroral administration; type: functional; conditions: route oral; in short: as §2
Mus musculus [10] = experiment: Effect on Hexobarbitol-Induced sleeping time in mice at a dose of 6.4 mg/kg peroral administration; type: functional; conditions: route oral; in short: as §2
Mus musculus [11] = experiment: Plasma concentration was determined after 240 min of oral administration in mice; type: functional, organism-based; in short: as §1
Mus musculus [12] = experiment: Effect on Hexobarbitol-Induced sleeping time in mice at a dose of 12.8 mg/kg peroral administration; type: functional; conditions: route oral; in short: as §2
Mus musculus [13] = organism: Mus musculus; experiment: Ataxia or neurological deficit was measured as horizontal screen test(HS) in mice; type: functional
In short: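 Male CF1 mice (20–25 g), fasted 90 min, given oral doses as suspension in 5% acacia/water, then placed on a 13 cm × 13 cm wire screen. Retested at the time of peak effect with at least four doses and 12 mice per dose. ED50 by Litchfield–Wilcoxon, with 95% confidence limits.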

Mus musculus [14] = experiment: Antagonistic activity against MES (Maximal Electroshock)-induced seizures after oral administration to mice; type: functional
In short: (§3)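 Fasted (90 min) mice dosed orally with a range of doses as suspension in 5% acacia/water. Electroshock 40 mA, 0.1 s, ac, via corneal electrodes at the time of peak effect, using at least four doses, 12 mice per dose. ED50 for prevention of tonic-extensor convulsions by Litchfield–Wilcoxon, with 95% confidence limits.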

Mus musculus [15] = experiment: Antagonistic activity against MES(Maximal Electroshock)-induced seizures after oral administration to mice; type: functional; in short: as §3
Mus musculus [16] = experiment: Ataxia or neurological deficit was measured as horizontal screen test(HS) in mice at the highest dose of 300 mg/kg; NA means Not active; type: functional, organism-based; design: dose 300 mg/kg
Mus musculus [17] = experiment: Ataxia or neurological deficit was measured as horizontal screen test(HS) in mice at a dose of 160 mg/kg; NA means Not active; type: functional, organism-based; design: dose 160 mg/kg
Mus musculus [18] = experiment: Effect on Hexobarbitol-Induced sleeping time in mice at a dose of 30.4 mg/kg peroral administration; type: functional; conditions: route oral
In short: (§4)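 Groups of 10 fasted mice dosed orally in 5% acacia/water. Hexobarbital 100 mg/kg ip, solubilized with stoichiometric NaOH, given 1.0 h later. Duration of loss of righting reflex to the nearest minute. Mean ± SEM, percent increase over hexobarbital control, p < 0.05 significance.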

Mus musculus [19] = experiment: Effect on Hexobarbitol-Induced sleeping time in mice at a dose of 3.8 mg/kg peroral administration; type: functional; conditions: route oral; in short: as §4
Mus musculus [20] = experiment: Effect on Hexobarbitol-Induced sleeping time in mice at a dose of 7.6 mg/kg peroral administration; type: functional; conditions: route oral; in short: as §4
Mus musculus [21] = experiment: Antagonistic activity against MES-induced seizures after oral administration to mice; type: functional; in short: as §3
Mus musculus [22] = experiment: Effect on Hexobarbitol-Induced sleeping time in mice at a dose of 15.2 mg/kg peroral administration; type: functional; conditions: route oral; in short: as §4

In the case of Cc1cccc(C)c1NC(=O)c1ccc(N)cc1 [AMELTOLIDE], the PI [1] is reported as 13, the Concentration (Mus musculus [2]) is reported as 656 ng/mL and the TPE (Mus musculus [3]) is reported as 0.5 h. The Concentration (Mus musculus [4]) was 1090 ng/mL, the Sleeping time (Mus musculus [5]) was 69.3 min and the Sleeping time (Mus musculus [6]) was 59.6 min. It also gave a Concentration (Mus musculus [7]) of 299 ng/mL, a Concentration (Mus musculus [8]) of 893 ng/mL and a Sleeping time (Mus musculus [9]) of 67.9 min. The Sleeping time (Mus musculus [10]) was 75 min, the Concentration (Mus musculus [11]) was 394 ng/mL and the Sleeping time (Mus musculus [12]) was 76.4 min. For the same compound, the ED50 (Mus musculus [13]) was 23 mg/kg and the ED50 (Mus musculus [14]) was 1.7 mg/kg.

Cc1cc(C(=O)Nc2c(C)cccc2C)cc(C)c1N gave an ED50 (Mus musculus [15]) of 5.6 mg/kg, a Concentration (Mus musculus [2]) of 1060 ng/mL and a TPE (Mus musculus [3]) of 1 h. For the same compound, the Concentration (Mus musculus [4]) was 1480 ng/mL, the Concentration (Mus musculus [8]) was 1160 ng/mL and the ED50 (Mus musculus [13]) was 64 mg/kg.

In the case of CC(=O)Nc1ccc(C(=O)Nc2c(C)cccc2C)cc1, the Concentration (Mus musculus [2]) is reported as 545 ng/mL, the TPE (Mus musculus [3]) is reported as 2 h and the Concentration (Mus musculus [4]) is reported as 412 ng/mL. For the same compound, the ED50 (Mus musculus [16]) was “inactive”, the Concentration (Mus musculus [7]) was 225 ng/mL and the Concentration (Mus musculus [8]) was 587 ng/mL. It also gave a Concentration (Mus musculus [11]) of 425 ng/mL and an ED50 (Mus musculus [14]) of 3.8 mg/kg.

O=C1NC(=O)C(c2ccccc2)(c2ccccc2)N1 [PHENYTOIN] showed a TPE (Mus musculus [3]) of 1 h, an ED50 (Mus musculus [13]) of 210 mg/kg and an ED50 (Mus musculus [14]) of 9.4 mg/kg.

For CC(=O)Nc1c(C)cc(C(=O)Nc2c(C)cccc2C)cc1C, the TPE (Mus musculus [3]) was 2 h, the ED50 (Mus musculus [17]) was “inactive” and the ED50 (Mus musculus [14]) was 170 mg/kg.

Cc1cc(C(=O)Nc2c(C)cccc2C)ccc1N showed a Sleeping time (Mus musculus [18]) of 133.8 min, a TPE (Mus musculus [3]) of 1 h and a Sleeping time (Mus musculus [6]) of 66.4 min. It also gave a Sleeping time (Mus musculus [19]) of 85.6 min, a Sleeping time (Mus musculus [20]) of 97.9 min and an ED50 (Mus musculus [21]) of 3.5 mg/kg. For the same compound, the ED50 (Mus musculus [13]) was 84 mg/kg and the Sleeping time (Mus musculus [22]) was 85.5 min.

With CC(=O)Nc1ccc(C(=O)Nc2c(C)cccc2C)cc1C the Concentration (Mus musculus [2]) was 91 ng/mL, the TPE (Mus musculus [3]) was 1 h and the Concentration (Mus musculus [4]) was 79 ng/mL. For the same compound, the Concentration (Mus musculus [8]) was 97 ng/mL, the ED50 (Mus musculus [13]) was 56 mg/kg and the ED50 (Mus musculus [14]) was 4.5 mg/kg.
